Measurements as given in ChEMBL document CHEMBL4351006, “A new exploration towards aminothiazolquinolone oximes as potentially multi-targeting antibacterial agents: Design, synthesis and evaluation acting on microbes, DNA, HSA and topoisomerase IV” (Eur J Med Chem, 2019).
≈ marks a conversion by molar mass, not a printed value.

Assays:
Aspergillus fumigatus [1] = test: Antifungal activity against Aspergillus fumigatus assessed as reduction in fungal cell viability incubated for 24 hrs by two fold serial dilution method; type: functional
Outline: (§1)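 Broth two-fold serial dilution run to CLSI guidelines. Chloromycin, norfloxacin and fluconazole served as reference drugs.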

Candida parapsilosis = test: Antifungal activity against Candida parapsilosis ATCC 22019 assessed as reduction in fungal cell viability incubated for 24 hrs by two fold serial dilution method; conditions: Lodderomyces parapsilosis, ATCC 22019, 24 h
Acinetobacter baumannii = test: Antibacterial activity against Acinetobacter baumannii assessed as reduction in bacterial cell viability incubated for 24 hrs by two fold serial dilution method; type: functional; outline: as §1
Candida albicans [2] = test: Antifungal activity against Candida albicans ATCC 90023 assessed as reduction in fungal cell viability incubated for 24 hrs by two fold serial dilution method; type: functional; conditions: ATCC 90023, 24 h; outline: as §1
Pseudomonas aeruginosa [3] = test: Antibacterial activity against Pseudomonas aeruginosa assessed as reduction in bacterial cell viability incubated for 24 hrs by two fold serial dilution method; type: functional; outline: as §1
Staphylococcus aureus [4] = test: Antibacterial activity against Staphylococcus aureus ATCC 25923 assessed as reduction in bacterial cell viability incubated for 24 hrs by two fold serial dilution method; type: functional; conditions: ATCC 25923, 24 h; outline: as §1
Aspergillus fumigatus [5] = test: Potency index, ratio of MIC of fluconazole to MIC of compound for antifungal activity against Aspergillus fumigatus assessed as reduction in […] incubated for 24 hrs by two fold serial dilution method; type: functional
Staphylococcus aureus [6] = test: Antibacterial activity against Staphylococcus aureus ATCC 29213 assessed as reduction in bacterial cell viability incubated for 24 hrs by two fold serial dilution method; type: functional; conditions: ATCC 29213, 24 h; outline: as §1
Escherichia coli [7] = test: Antibacterial activity against Escherichia coli ATCC 25922 assessed as reduction in bacterial cell viability incubated for 24 hrs by two fold serial dilution method; type: functional; conditions: ATCC 25922, 24 h; outline: as §1
Candida tropicalis = test: Antifungal activity against Candida tropicalis assessed as reduction in fungal cell viability incubated for 24 hrs by two fold serial dilution method; type: functional; outline: as §1
Pseudomonas aeruginosa [8] = test: Antibacterial activity against Pseudomonas aeruginosa ATCC 27853 assessed as reduction in bacterial cell viability incubated for 24 hrs by two fold serial dilution method; type: functional; conditions: ATCC 27853, 24 h; outline: as §1
Staphylococcus aureus [9] = test: Antibacterial activity against methicillin resistant Staphylococcus aureus N315 assessed as reduction in bacterial cell viability incubated for 24 hrs by two fold serial dilution method; type: functional; conditions: N315, 24 h
Outline: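 MIC by two-fold serial dilution following CLSI, with chloromycin and norfloxacin as reference drugs.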

Escherichia coli [10] = test: Antibacterial activity against Escherichia coli assessed as reduction in bacterial cell viability incubated for 24 hrs by two fold serial dilution method; type: functional; outline: as §1
Candida albicans [11] = test: Antifungal activity against Candida albicans assessed as reduction in fungal cell viability incubated for 24 hrs by two fold serial dilution method; type: functional; outline: as §1
Klebsiella pneumoniae = test: Antibacterial activity against Klebsiella pneumoniae assessed as reduction in bacterial cell viability incubated for 24 hrs by two fold serial dilution method; type: functional; outline: as §1
Staphylococcus aureus [12] = test: Antibacterial activity against Staphylococcus aureus assessed as reduction in bacterial cell viability incubated for 24 hrs by two fold serial dilution method; type: functional; outline: as §1
Enterococcus faecalis = test: Antibacterial activity against Enterococcus faecalis assessed as reduction in bacterial cell viability incubated for 24 hrs by two fold serial dilution method; type: functional; outline: as §1

Row | Compound | MIC (Aspergillus fumigatus [1]) | MIC (Candida parapsilosis) | MIC (Acinetobacter baumannii) | MIC (Candida albicans [2]) | MIC (Pseudomonas aeruginosa [3]) | MIC (Staphylococcus aureus [4]) | Ratio (Aspergillus fumigatus [5]) | MIC (Staphylococcus aureus [6]) | MIC (Escherichia coli [7]) | MIC (Candida tropicalis) | MIC (Pseudomonas aeruginosa [8]) | MIC (Staphylococcus aureus [9]) | MIC (Escherichia coli [10]) | MIC (Candida albicans [11]) | MIC (Klebsiella pneumoniae) | MIC (Staphylococcus aureus [12]) | MIC (Enterococcus faecalis)
1 | CCn1cc(-c2csc(N)n2)c(=O)c2cc(F)c(N3CCN(C/C(C)=N/NC(N)=O)CC3)cc21 | 263 µM (≈ 128 µg/mL) | 66 µM (≈ 32.1 µg/mL) | 263 µM (≈ 128 µg/mL) | 132 µM (≈ 64.2 µg/mL) | 263 µM (≈ 128 µg/mL) | 132 µM (≈ 64.2 µg/mL) | 3 | 263 µM (≈ 128 µg/mL) | 263 µM (≈ 128 µg/mL) | 132 µM (≈ 64.2 µg/mL) | 132 µM (≈ 64.2 µg/mL) | 66 µM (≈ 32.1 µg/mL) | 263 µM (≈ 128 µg/mL) | 526 µM (≈ 256 µg/mL) | 526 µM (≈ 256 µg/mL) | 263 µM (≈ 128 µg/mL) | 526 µM (≈ 256 µg/mL)
2 | CCn1cc(-c2csc(N)n2)c(=O)c2cc(F)c(N3CCN(C/C(=N/OC)c4ccc(Cl)cc4)CC3)cc21 | 461 µM (≈ 256 µg/mL) | 115 µM (≈ 63.8 µg/mL) | 115 µM (≈ 63.8 µg/mL) | 463 µM (≈ 257 µg/mL) | 231 µM (≈ 128 µg/mL) | 58 µM (≈ 32.2 µg/mL) |  | 231 µM (≈ 128 µg/mL) | 461 µM (≈ 256 µg/mL) | 115 µM (≈ 63.8 µg/mL) | 58 µM (≈ 32.2 µg/mL) | 29 µM (≈ 16.1 µg/mL) | 231 µM (≈ 128 µg/mL) | 231 µM (≈ 128 µg/mL) | 231 µM (≈ 128 µg/mL) | 231 µM (≈ 128 µg/mL) | 115 µM (≈ 63.8 µg/mL)
3 | CCO/N=C(\C)CN1CCN(c2cc3c(cc2F)c(=O)c(-c2csc(N)n2)cn3CC)CC1 | 542 µM (≈ 256 µg/mL) | 68 µM (≈ 32.1 µg/mL) | 135 µM (≈ 63.8 µg/mL) | 542 µM (≈ 256 µg/mL) | 135 µM (≈ 63.8 µg/mL) | 135 µM (≈ 63.8 µg/mL) |  | 68 µM (≈ 32.1 µg/mL) | 68 µM (≈ 32.1 µg/mL) | 68 µM (≈ 32.1 µg/mL) | 135 µM (≈ 63.8 µg/mL) | 135 µM (≈ 63.8 µg/mL) | 135 µM (≈ 63.8 µg/mL) | 1080 µM (≈ 512 µg/mL) | 135 µM (≈ 63.8 µg/mL) | 34 µM (≈ 16.1 µg/mL) | 68 µM (≈ 32.1 µg/mL)
4 | CCn1cc(-c2csc(N)n2)c(=O)c2cc(N3CCN(C/C(C)=N/OC)CC3)c(Cl)cc21 | 269 µM (≈ 128 µg/mL) | 67 µM (≈ 31.8 µg/mL) | 135 µM (≈ 64.1 µg/mL) | 269 µM (≈ 128 µg/mL) | 269 µM (≈ 128 µg/mL) | 135 µM (≈ 64.1 µg/mL) |  | 135 µM (≈ 64.1 µg/mL) | 269 µM (≈ 128 µg/mL) | 269 µM (≈ 128 µg/mL) | 135 µM (≈ 64.1 µg/mL) | 67 µM (≈ 31.8 µg/mL) | 269 µM (≈ 128 µg/mL) | 539 µM (≈ 256 µg/mL) | 135 µM (≈ 64.1 µg/mL) | 67 µM (≈ 31.8 µg/mL) | 135 µM (≈ 64.1 µg/mL)
